Measurements taken from ChEMBL document CHEMBL6103663, “Enhanced Cytotoxicity of [10]-Gingerol-Coumarin-Triazole Hybrid as a Theranostic Agent for Triple Negative Breast Cancer” (ACS Med Chem Lett, 2025).

Key:
MDA-MB-231 [1] = test: Cytotoxicity against human MDA-MB-231 cells measured after 48 hrs by MTT assay; type: functional, cell-based; conditions: MDA-MB-231, 48 h
MDA-MB-231 [2] = test: Cytotoxicity against human MDA-MB-231 cells measured after 24 hrs by resazurin dye based fluorescence assay; type: functional, cell-based; conditions: MDA-MB-231, 24 h
Procedure, shortened: (§1)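 MDA-MB-231 cells in Leibovitz-L15 with 10% FBS, 10^4 cells/well, were allowed to adhere for 24 h at 37 °C. They were then exposed to a halving serial dilution from 250 to 0.98 μM (DMSO ≤0.5% final). Next came 10% resazurin for 4 h at 37 °C, with fluorescence read at λex 540 and λem […] nm. Assays used six technical replicates across three experiments. Results were expressed as % cell death, and IC50 was taken from regression (four-parameter logistic).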

MDA-MB-231 [3] = test: Cytotoxicity against human MDA-MB-231 cells measured after 48 hrs by resazurin dye based fluorescence assay; type: functional, cell-based; conditions: MDA-MB-231, 48 h; procedure, shortened: as §1
[4] = Drug internalization in human MDA-MB-231 cells assessed as uptake in cellular perimeter at 5 uM measured after 30 mins by CellMask Deep Red plasma membrane/MitoTracker Red FM/Hoechst staining based fluorescence microscopy; type: ADME, cell-based; conditions: mda-mb-231, 0.5 h
Procedure, shortened: (§2)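 Cells (1.9 × 10^4/well) adhered for 24 h and were then given 5 μM compound, in duplicate at 37 °C, alongside untreated controls. They were stained with CellMask Deep Red, MitoTracker Red FM and Hoechst for 30 min at RT, then fixed in 4% PFA. Epifluorescence high-content imaging at 40× used a FITC filter with 488 nm excitation. The untreated autofluorescence mean set the threshold, and green area per cell was quantified in μm2.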

[5] = Drug internalization in human MDA-MB-231 cells assessed as intracellular uptake at 5 uM measured after 30 mins by CellMask Deep Red plasma membrane/MitoTracker Red FM/Hoechst staining based fluorescence microscopy; type: ADME, cell-based; conditions: mda-mb-231, 0.5 h; procedure, shortened: as §2
[6] = Drug internalization in human MDA-MB-231 cells assessed as increase in fluorescence at 5 uM measured after 30 mins by CellMask Deep Red plasma membrane/MitoTracker Red FM/Hoechst staining based fluorescence microscopy; type: ADME, cell-based; conditions: mda-mb-231, 0.5 h; procedure, shortened: as §2
[7] = Drug internalization in human MDA-MB-231 cells assessed as increase in fluorescence at 5 uM measured after 1 hr by CellMask Deep Red plasma membrane/MitoTracker Red FM/Hoechst staining based fluorescence microscopy; type: ADME, cell-based; conditions: mda-mb-231, 1 h; procedure, shortened: as §2
[8] = Drug internalization in human MDA-MB-231 cells assessed as appearance of diffuse layer of green fluorescence with small clusters inside the cell at 5 uM measured after 30 mins by DAPI/FITC/TxRed/Cy5 staining based confocal microscopy; type: ADME; conditions: mda-mb-231, 0.5 h
Procedure, shortened: (§3)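 Preparation was the same: 5 μM treatment at 37 °C in duplicate, then staining with CellMask Deep Red, MitoTracker Red FM and Hoechst, and 4% PFA fixation. Confocal Airyscan imaging at 40× used a 1 AU pinhole with gated channels: DAPI 410–508, FITC 493–571, TxRed 548–620 and Cy5 638–759 nm. Z-stacks gave orthogonal views, thresholded against untreated cells. Pearson's coefficient was calculated between the FITC and TxRed channels.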

[9] = Drug internalization in human MDA-MB-231 cells assessed as interaction with mitochondria at 5 uM measured after 30 mins by DAPI/FITC/TxRed/Cy5 staining based confocal microscopy; type: ADME; conditions: mda-mb-231, 0.5 h; procedure, shortened: as §3
[10] = Drug internalization in human MDA-MB-231 cells assessed as appearance of small blebs colocalization with mitochondria at 5 uM measured after 1 hr by DAPI/FITC/TxRed/Cy5 staining based confocal microscopy; type: ADME; conditions: mda-mb-231, 1 h; procedure, shortened: as §3
[11] = Drug internalization in human MDA-MB-231 cell mitochondria assessed as appearance of more clustered green fluorescence at 5 uM measured after 2 hrs by DAPI/FITC/TxRed/Cy5 staining based confocal microscopy; type: ADME; conditions: mda-mb-231, 2 h; procedure, shortened: as §3
[12] = Drug internalization in human MDA-MB-231 cell mitochondria assessed as appearance of green fluorescence throughout the cell at 5 uM measured after 2 hrs by DAPI/FITC/TxRed/Cy5 staining based confocal microscopy; type: ADME; conditions: mda-mb-231, 2 h; procedure, shortened: as §3
[13] = Potency index, ratio of Met10G IC50 to test compound IC50 for cytotoxicity against human MDA-MB-231 cells after 24 hrs; type: functional
[14] = Potency index, ratio of Met10G IC50 to test compound IC50 for cytotoxicity against human MDA-MB-231 cells after 48 hrs; type: functional

Row | Drug uptake [4] | Drug uptake [5] | Drug uptake [6] | Drug uptake [7] | Drug uptake [8] | Drug uptake [9] | Drug uptake [10] | Drug uptake [11] | Drug uptake [12] | Structure (SMILES) | IC50 (MDA-MB-231 [1]) [µM] | IC50 (MDA-MB-231 [2]) [µM] | IC50 (MDA-MB-231 [3]) [µM] | Ratio IC50 [13] | Ratio IC50 [14]
1 | – | – | – | – | – | – | – | – | – | CCCCCCCCC[C@H](O)CC(=O)CCc1ccc(O)c(OC)c1 | 12.1 | – | – | – | –
2 | Active | Active | Active | Not_active | Active | Active | Active | Active | Active | CCCCCCCCCC(O)CC(=O)CCc1ccc(OC)c(OC)c1 (stereo unspecified) | – | 45.6 | 26.9 | – | –
3 | Active | Active | Active | Not_active | Active | Active | Active | Active | Active | COc1cc(Cl)ccc1OCCCCc1cn(CCCNC(=O)c2cc3ccc(O)cc3oc2=O)nn1 | – | 116 | 103 | – | –
4 | Active | Active | Active | Active | Active | Active | Active | Active | Active | CCCCCCCCC[C@H](O)CC(=O)CCc1ccc(OCCCCc2cn(CCCNC(=O)c3cc4ccc(O)cc4oc3=O)nn2)c(OC)c1 | – | 19.1 | 2.3 | 2 | <=10
